Measurements as given in PMC2156157 (The Journal of Cell Biology, 1999).

Legend:
Format in all cases: cell-based, human
c-Yes = conditions: 16HBE14o− on transwell filters, mouse anti–c-Yes (1:100), XZ confocal
Summary of the method: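 16HBE14o− clones stably expressing GFP-YAP65 chimeras were selected with G418 and screened by fluorescence and anti-GFP blot. Cells were grown to confluence on transwell filters and fixed in 4% paraformaldehyde. After blocking (milk/BSA/0.1% Triton X-100, 3 h), they were stained with mouse anti-c-Yes (1:100) and fluorescent secondary antiserum, then scanned in XZ by confocal microscopy. At least two independent clones per line were analysed.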

EBP50 = assay: coimmunoprecipitation with EBP50 antisera from 16HBE14o− lysates; conditions: 16HBE14o− lysates (wild type or stably expressing GFP chimera), immunoblot
Summary of the method: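 16HBE14o− cells were wild type or stable lines expressing GFP-YAP65 or GFP-YAP65 lacking the last four residues (G418 400 µg/ml; ≥2 clones). Cells were lysed in RIPA. Rabbit anti-EBP50, preimmune serum or normal rabbit IgG (2 µg) was prebound to protein A beads. Lysate (~300 µg or ~200 µg) was incubated for 4–12 h at 4°C. Beads washed three times in RIPA; 10% SDS-PAGE; immunoblot with anti-YAP65 or anti-ezrin (1:1,000); 10–20% input.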

[1] = system: apical membrane of airway epithelial cells; conditions: 16HBE14o− cells on transwell filters 7–10 d after confluence, confocal
Summary of the method: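 Samples were 16HBE14o− filters (7–10 d post-confluence) or primary nasal cultures (air-liquid interface, 40–50 d). Fixation was 4% paraformaldehyde, 5–20 min, room temperature. Blocking used milk/BSA/Triton (16HBE14o−) or 10–20% goat serum (primary). Primary antisera ran 4–12 h: ezrin 1:300, ZO-1 1:200, EBP50 1:500 or 1:200, YAP65 1:300 or 1:200. Primary cultures also got 70 nM FITC-phalloidin. Texas red/FITC secondaries, XZ confocal imaging.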

| Molecule | c-Yes distribution in cells stably overexpressing the chimera (c-Yes) | presence in EBP50 immunoprecipitates (EBP50) | localization of endogenous protein [1] |
| --- | --- | --- | --- |
| GFP-YAP65: GFP fused in-frame with YAP65 (protein, left off: GFP, end not stated, kept) MDPGQQPPPQPAPQGQGQPPSQPPQGQGPPSGPGQPAPAATQAAPQAPPAGHQIVHVRGDSETDLEALFNAVMNPKTANVPQTVPMRLRKLPDSFFKPPEPKSHSRQASTDAGTAGALTPQHVRAHSSPASLQLGAVSPGTLTPTGVVSGPAATPTAQHLRQSSFEIPDDVPLPAGWEMAKTSSGQRYFLNHIDQTTTWQDPRKAMLSQMNVTAPTSPPVQQNMMNSASAMNQRISQSAPVKQPPPLAPQSPQGGVMGGSNSNQQQQMRLQQLQMEKERLRLKQQELLRQVRPQELALRSQLPTLEQDGGTQNPVSSPGMSQELRTMTTNSSDPFLNSGTYHSRDESTDSGLSMSSYSVPRTPDDFLNSVDEMDTGDTINQSTLPSQQNRFPDYLEAIPGTNVDLGTLEGDGMNIEGEELMPSLQEALSSDILNDMESVLAATKLDKESFLTWL | c-Yes was accumulated at the apical membrane | present in EBP50 immunoprecipitates | – |
| EBP50: ERM-binding phosphoprotein 50 kD; two PDZ domains (protein, left off: GST, end not stated, kept) MSADAAAGAPLPRLCCLEKGPNGYGFHLHGEKGKLGQYIRLVEPGSPAEKAGLLAGDRLVEVNGENVEKETHQQVVSRIRAALNAVRLLVVDPETDEQLQKLGVQVREELLRAQEAPGQAEPPAAAEVQGAGNENEPREADKSHPEQRELRPRLCTMKKGPSGYGFNLHSDKSKPGQFIRSVDPDSPAEASGLRAQDRIVEVNGVCMEGKQHGDVVSAIRAGGDETKLLVVDRETDEFFKKCRVIPSQEHLNGPLPVPFTNGEIQKENSREALAEAALESPRPALVRSASSDTSEELNSQDSPPKQDSTAPSSTSSSDPILDFNISLAMAKERAHQKRSSKRAPQMDWSKKNELFSNL | – | – | preferentially accumulated at the apical membrane |
